NR2E3 ag-1: agonists of human NR2E3 nuclear receptor. Q9Y5X4. CHO-S Gal4-NCOR/VP16-NR2E3 two-hybrid, luciferase. inhibition of corepressor binding, % at 3.98 µM. 360,000 tested, 0.35% active. AID 602229;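 active = inhibition above the mean of all tested compounds plus 3 SD, cut at about 70% in these data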;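 also: higher means lower luciferase signal from less NR2E3 corepressor binding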
Target sequence (Q9Y5X4 whole entry, looked up, the tested form may be a part): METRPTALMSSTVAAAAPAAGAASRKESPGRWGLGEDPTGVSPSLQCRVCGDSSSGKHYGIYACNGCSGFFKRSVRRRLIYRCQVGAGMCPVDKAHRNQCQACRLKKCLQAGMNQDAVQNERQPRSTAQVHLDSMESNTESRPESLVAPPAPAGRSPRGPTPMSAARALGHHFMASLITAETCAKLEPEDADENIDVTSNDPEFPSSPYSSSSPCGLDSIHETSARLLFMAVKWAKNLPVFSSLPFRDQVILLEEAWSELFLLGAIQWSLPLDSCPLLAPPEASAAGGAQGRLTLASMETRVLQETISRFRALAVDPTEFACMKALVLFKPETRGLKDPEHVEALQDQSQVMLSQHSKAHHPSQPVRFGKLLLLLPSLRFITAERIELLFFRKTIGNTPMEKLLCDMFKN
NR1D1 modulator: modulates human Rev-erb alpha binding to DNA; P20393; Rev-erbα–FITC-DNA binding, fluorescence polarization, 90 min; activity, % at 10 µM; 370,000 tested, 0.79% active; AID 1259318;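 active = activity above about 14%, limit read from the data; passing the limit was not always enough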
NR2E3 ag-2: NR2E3 (human) agonism. Q9Y5X4. AID 2300. 320,000 tested, 0.12% active. GST-NR2E3/biotin-RetCOR TR-FRET, 1536-well. inhibition of corepressor binding, % at 4.78 µM;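 active = percent inhibition above the cutoff of mean plus 3 SD of all tested compounds, set per screening campaign, cut at about 20% in these data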
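Material – GST-tagged NR2E3 plus biotinylated RetCOR corepressor · Quantity – NR2E3 fusion 1.35 nM · Times – 5 h incubation at 4 °C · Medium – pH 7.5 Tris-based buffer · Technique – TR-FRET, Eu(K)-anti-GST donor, streptavidin-D2 acceptor, ex 340, em 617/671 nm · Benchmarks – high control biotin, low control 0.6% DMSO · Format – 1536-well plates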
PG9 Ab binder: small molecules binding HIV-1 gp120 antibody PG9 | AID 624416 | TR-FRET gp120-PG9 antibody binding | 360,000 tested, 0.43% active | inhibition, % at 6.7 µM; in the data active = inhibition above about 8.5%
rCAG RNA binder: molecules binding r(CAG) RNA repeats; r(CAG) RNA repeat, TO-PRO-1 dye displacement fluorescence; inhibition, % at 3 µM; 370,000 tested, 1.3% active;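 active = inhibition above the plate cutoff, the mean of all test compounds on that plate plus 3 SD, cut at about 35% in these data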;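 also: higher means more dye released from RNA so lower well fluorescence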
rCAG binder conf: r(CAG) RNA repeat binding, confirmation. shares compounds with rCAG RNA binder. TO-PRO-1 dye displacement fluorescence. inhibition, % at 3 µM. 4,300 tested, 70% active. AID 652065;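 active = inhibition above a per-plate cutoff, the mean inhibition of sample wells plus 3 SD, cut at about 35% in these data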;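 also: loss of TO-PRO-1 fluorescence as compound displaces dye from 1x1 AA loop RNA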
DNA CAG counter: counter-screen for rCAG RNA binders: DNA CAG dye complex inhibitors | d(CAG) DNA oligo TO-PRO-1 dye displacement, fluorescence | AID 652068 | 4,300 tested, 94% active | inhibition, % at 3 µM | shares compounds with rCAG RNA binder;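 active = inhibition above its plate's cutoff, the mean test-well inhibition plus 3 SD, cut at about 4.8% in these data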;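 also: hits displace the dye from DNA and so lower well fluorescence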
DNA CAG DR: disrupts DNA CAG TO-PRO-1 complex in dose response | shares compounds with rCAG RNA binder | IC50, µM | 250 tested, 20% active | AID 686960 | DNA CAG/GTC duplex TO-PRO-1 dye displacement fluorescence; in the data active = IC50 below about 10 µM
Large screens that a line does not name were inactive (follow-up assays come after a bar, where shown). Sampled rows, rich in hits. Any-hit rate of the full collection: about 2.6%.

CN1OC[C@@H]2CN(Cc3cc(Cl)cc(Cl)c3)[C@H](c3cccc(-c4ccccc4)c3)C[C@@H]21	none (no result: NR2E3 ag-2)
COc1cc(/C=C2\C(=O)N(c3ccc(NC(C)=O)cc3)N=C2c2ccccc2)ccc1O	rCAG RNA binder 82.8 | rCAG binder conf 70.1 | DNA CAG counter 31.3 | DNA CAG DR inactive
O=C(O)CC(Sc1ccc(Cl)cc1)C(=O)Nc1ccccc1 (stereo not given)	none (no result: NR2E3 ag-1, NR2E3 ag-2)
Cc1ccc(S(=O)(=O)N2[C@@H](c3ccccc3)C(C(=O)O)=CC[C@H]2c2ccc(Cl)c(Cl)c2)cc1	rCAG RNA binder 61 | rCAG binder conf 81 | DNA CAG counter 48
N#C/C(=C\c1ccc(-c2ccc(F)cc2)o1)C(=O)Nc1nc(-c2cccs2)cs1	rCAG RNA binder 36.0 | rCAG binder conf inactive | DNA CAG counter 10.8
Cc1ccc(C2=NC(=O)/C(=C/c3cc(O)c(O)c(Br)c3)S2)cc1	rCAG RNA binder 84.2 (no result: NR2E3 ag-2) | rCAG binder conf 86.2 | DNA CAG counter 52.3
CCOC(=O)[C@]12CCCC=C1N(CCc1ccc(OC)c(OC)c1)C(=O)[C@H](CC(=O)NCCCCc1ccccc1)C2	none (no result: NR2E3 ag-1, NR2E3 ag-2)
Fc1cccc(Cc2c(-c3ccc(Cl)cc3)nc3ccc(Br)cn23)c1	rCAG RNA binder 49 (no result: NR2E3 ag-2) | rCAG binder conf inactive | DNA CAG counter 4.6
Cn1c(SCC(=O)Nc2ccccc2)nc(O)cc1=O	rCAG RNA binder 37.2 | rCAG binder conf inactive | DNA CAG counter 5.0
CCCC(NC(=O)CCc1c(C)c2cc3c(-c4ccccc4)coc3cc2oc1=O)C(=O)O (stereo not given)	rCAG RNA binder 36.3 | rCAG binder conf 40.6 | DNA CAG counter 10.9
Cn1c(SCC(=O)Nc2ccc(S(=O)(=O)Nc3nccs3)cc2)nc2sc3c(c2c1=O)CCCC3	rCAG RNA binder 74 (no result: NR2E3 ag-1, NR2E3 ag-2, PG9 Ab binder) | rCAG binder conf 77 | DNA CAG counter 43
Cc1ccc(S(=O)(=O)N2[C@@H](c3ccccc3)C(C(=O)O)=CC[C@H]2c2ccc(Cl)cc2)cc1	rCAG RNA binder 58 | rCAG binder conf 72 | DNA CAG counter 34 | DNA CAG DR inactive
COc1ccc(Cn2ccc3ccc(-c4ccc5ccn(C(=O)c6ccccc6C)c5c4)cc32)cc1	none (no result: NR2E3 ag-1, NR2E3 ag-2, PG9 Ab binder)
Cc1ccc(S(=O)(=O)NC(=O)COc2cc(C)ccc2C(C)C)cc1	rCAG RNA binder 35.6 | rCAG binder conf inactive | DNA CAG counter inactive
CCOC(=O)c1sc(N=NC2=C(O)CCCC2=O)c(C(=O)OCC)c1C	rCAG RNA binder 57 | rCAG binder conf inactive | DNA CAG counter 17
Cc1ccc(C(=O)/C=C/c2cc(Br)cc(Br)c2O)o1	rCAG RNA binder 60 | rCAG binder conf 46 | DNA CAG counter 16
O=S(=O)(Nc1ccc(N=Nc2ccc(O)c3ccccc23)cc1)c1ccccc1	rCAG RNA binder 67 | rCAG binder conf 65 | DNA CAG counter 32
O=C(CC(c1ccccc1)(c1ccccc1)c1ccccc1)N[C@@H](Cc1ccccc1)C(=O)O	none
Cc1[nH]nc2c1C(c1ccco1)C(C#N)=C(N)O2 (stereo not given)	none
C=CCN(c1ccccc1)S(=O)(=O)c1cccc(C(=O)Nc2nnc(SCC)s2)c1	rCAG RNA binder 52 | rCAG binder conf 58 | DNA CAG counter 17
O=C(Nc1ccccc1C(=O)O)c1cc(S(=O)(=O)N2CCOCC2)c(Br)s1	rCAG RNA binder 46.5 | rCAG binder conf 66.5 | DNA CAG counter 36.1
CC(C)COc1ccc(-c2nn(-c3ccccc3)cc2/C=C2/SC(=S)N(CC(=O)O)C2=O)cc1	none
COc1ccccc1-c1ncn(Cc2cccc(-c3ccccc3)c2)c1CC(C)C	none (no result: NR2E3 ag-2)
CN(C)c1ccc(NC(=O)CSc2nnc(-c3ccco3)c(-c3ccco3)n2)cc1	none
CCCCc1nc2sc3c(=O)n(N)cnc3c2c2c1CCCC2	none
Cc1ccc(S(=O)(=O)Nc2ccccc2C(=O)OC(C)C(=O)Nc2ccc3ccccc3c2)cc1[N+](=O)[O-] (stereo not given)	rCAG RNA binder 38.8 | rCAG binder conf 42.3 | DNA CAG counter 16.5
Cc1ccc(Cc2c(-c3ccc(C)cc3)nc3ccc(Cl)cn23)cc1	none (no result: NR2E3 ag-2)
COc1cc(OC)c(OC)cc1/C=C/C(=O)c1ccc(NS(=O)(=O)c2ccc(C)cc2)cc1	rCAG RNA binder 46.3 | rCAG binder conf 38.8 | DNA CAG counter 16.0
CCc1ccc(S(=O)(=O)/N=C2\C=C(Nc3cccc(C(=O)O)c3)C(=O)c3ccccc32)cc1	rCAG RNA binder 81.1 | rCAG binder conf 76.5 | DNA CAG counter 37.4
Oc1c(Br)cc(Br)cc1/C=N/NC(=S)N[C@H]1CC2C=CC1C2 (stereo not given in full)	rCAG RNA binder 74.0 | rCAG binder conf 65.7 | DNA CAG counter 28.6 | DNA CAG DR inactive
Cc1ccc(Nc2nc(Cl)c(C=O)s2)cc1Cl	rCAG RNA binder 43 | rCAG binder conf inactive | DNA CAG counter 12
O=C(NCC1CCCO1)c1ccc([N+](=O)[O-])s1 (stereo not given)	rCAG RNA binder 36 | rCAG binder conf inactive | DNA CAG counter inactive
COC(=O)C1CN(C2CC2)CCS(=O)(=O)N1Cc1cn(Cc2ccc(OC)cc2)nn1 (stereo not given)	none (no result: NR2E3 ag-1, NR2E3 ag-2, PG9 Ab binder)
O=C(N=c1ccn(-c2nc3ccccc3nc2NS(=O)(=O)c2ccc(Cl)cc2)cc1)c1ccccc1Cl	none (no result: NR2E3 ag-1, NR1D1 modulator, PG9 Ab binder, rCAG RNA binder)
Fc1ccccc1-c1n[nH]c(=S)n1N=Cc1cccc(OCc2ccccc2)c1	rCAG RNA binder 73.1 (no result: NR2E3 ag-1, NR2E3 ag-2, PG9 Ab binder) | rCAG binder conf 63.8 | DNA CAG counter 24.1
O=C(Nc1ccc(S(=O)(=O)Nc2cnc3ccccc3n2)cc1)c1ccc([N+](=O)[O-])cc1Cl	rCAG RNA binder 49 | rCAG binder conf inactive | DNA CAG counter 6.0
COc1cc(/C=C2\SC(=Nc3ccc(N4CCOCC4)cc3)N(C)C2=O)ccc1OC(C)C(=O)O (stereo not given)	rCAG RNA binder 41.3 | rCAG binder conf 52.3 | DNA CAG counter 17.0
Cc1ccnc(OC(C(=O)O)C(OCc2ccccc2)(c2ccccc2)c2ccc(C(F)(F)F)cc2)n1 (stereo not given)	rCAG RNA binder 50 | rCAG binder conf 49 | DNA CAG counter 14 | DNA CAG DR inactive
Cc1[nH]c2ccc(OC(F)(F)F)cc2c1CCN1C(=O)c2ccc(C(=O)O)cc2C1=O	rCAG RNA binder 48 | rCAG binder conf 44 | DNA CAG counter 13
Cc1cc(SCCC(=O)O)nc2ccccc12	none
Cc1ccc2sc(NNC(=O)c3cc(-c4cccs4)nc4ccccc34)nc2c1C	none (no result: NR2E3 ag-1)
CC(C)C[C@@H]1COc2cccc(NC3CC3)c2S(=O)(=O)N1	none (no result: NR2E3 ag-1, NR2E3 ag-2)
O=C(O)C(=Cc1ccccc1[N+](=O)[O-])c1ccc2c(c1)OCO2	none (no result: NR2E3 ag-2)
Cc1cc(NS(=O)(=O)c2ccc(NC(=O)CSc3nnc(SCc4ccc(Cl)cc4)s3)cc2)nc(C)n1	rCAG RNA binder 59 (no result: NR2E3 ag-1, NR2E3 ag-2, PG9 Ab binder) | rCAG binder conf 58 | DNA CAG counter 20
COC1CC(=O)C2OC(c3ccccc3)OCC2O1 (stereo not given)	none (no result: NR2E3 ag-2)
O=C(COc1ccccc1Cl)Nc1ccc(C(=O)O)cc1NC(=O)COc1ccccc1Cl	rCAG RNA binder 67 | rCAG binder conf 53 | DNA CAG counter 19
Cc1ccc(-c2[nH]c(-c3ccc(C(=O)O)cc3)nc2-c2ccccc2)cc1	rCAG RNA binder 70.0 | rCAG binder conf 58.3 | DNA CAG counter 18.4
COC(=O)c1cc(OC)c(OC)cc1NC(=S)Nc1cc(Cl)ccc1OC	none

Screens as filed in PubChem BioAssay.
